High-throughput results deposited in PubChem by Broad Institute.
E-selectin induc: induces E-selectin expression in human endothelial cells; P16581; HUVEC E-selectin immunofluorescence imaging; normalized: neutral wells 0, TNF-alpha wells 100; activation, % at 7.58 µM; 0.37% of 260,000 active; AID 686992;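 active = mean E-selectin-positive cell signal at least 10% of the positive control, reached in at least 60% of replicates, without over 20% cell loss; inconclusive = no rule given, readout overlaps actives, possibly toxicity-flagged; inactive = the rest, including those meeting only one limit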
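Test system: HUVEC | Signal: Immunofluorescence imaging | Read-out: Percent E-selectin-positive cells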
DENV2 CPE: protects cells from dengue virus 2 cytopathic effect | DENV2-infected cells, cytopathic effect rescue, plate reader | CPE inhibition, % at 9.99 µM | 1.7% of 350,000 active; in the data active = CPE inhibition above about 20%, passing the limit was not always enough; inconclusive = no clear call, values can overlap the other calls; tested in BHK-21 cells
XiGFP reactiv: X-chromosome reactivation activator; 0.055% of 360,000 active; activation, % at 7.58 µM; XiGFP mouse fibroblasts, % GFP-positive cells imaging, 3 d; cells co-treated with 5-aza-dC sensitizer; scaled so ellipticine positive control = 100%;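 active = mean normalized replicate activation at least 10% and every replicate at or above 10%; inconclusive = only one of the two criteria met; inactive = mean below 10% and not all replicates reach 10%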
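assay system = SV40-immortalized XiGFP fibroblast cells, line 68-5-11 | buffer or medium = DMEM plus 5-aza-dC sensitizer | doses = single-point pinned compound dosing | times = 3-day compound exposure, then 15 min fixation at room temperature | benchmarks = positive control ellipticine, 6 µM final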
S100A4 inh HTS: blocks human S100A4 binding to myosin IIA peptide; S100A4/TAMRA-MyoIIA peptide fluorescence polarization; inhibition, % at 10.7 µM; 0.14% of 360,000 active; AID 652163;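 active = mean inhibition of at least 70% across replicates, with every replicate also reaching that level; inconclusive = mean inhibition reaches 70% but some replicates fall short; inactive = mean inhibition below 70%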
Target sequence (P26447 whole entry, looked up): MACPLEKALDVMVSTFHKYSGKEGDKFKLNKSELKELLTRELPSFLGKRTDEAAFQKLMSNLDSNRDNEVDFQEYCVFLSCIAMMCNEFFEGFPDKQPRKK
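Material: human S100A4 monomer with TAMRA-labelled myosin IIA peptide; buffer or medium: HEPES pH 7.2 with CaCl2, KCl, NaCl, DTT, Triton; compound dosing: one concentration per compound; schedule: 5 min incubation before reading; benchmarks: neutral control DMSO, positive control TFP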
Large screens that a line does not name were inactive; ! = not confirmed by another sample. The list is not random: actives were taken first. Their share in the collection is about 2%.

Cc1cc2c(cc1S(=O)(=O)NCc1ccccc1)OCC(=O)N2	none
O=C(COC(=O)c1ccc(Cl)nc1)c1ccc2c(c1)OCCO2	none
COCC(=O)Nc1ccc2c(c1)C(=O)N(C)C[C@H](OC)[C@H](C)CN(C(=O)COC)[C@H](C)CO2	DENV2 CPE 23.9
C[C@@H]1CN([C@H](C)CO)C(=O)Cc2cc(NC(=O)Cc3ccccc3)ccc2O[C@@H]1CN(C)Cc1ccc(Cl)c(Cl)c1	DENV2 CPE 88
CC(Oc1ccc(Cl)cc1Cl)C(=O)NCCCN1CCOCC1 (stereo not drawn)	DENV2 CPE 62.5
CCN(CC(=O)Nc1cc(Cl)ccc1C)C(=O)c1ccc2c(c1)NC(=O)C(C)S2 (stereo not drawn)	DENV2 CPE 50 (no result: E-selectin induc)
N#C[C@@H]1[C@H](c2ccc(C#CC3CCCC3)cc2)[C@@H](CO)N1S(=O)(=O)c1ccccc1	DENV2 CPE 50.4
Cc1ccc(NC(=O)COC(=O)CNC(=O)C2CCCCC2)cc1S(=O)(=O)N(C)C	none
C[C@H]1CN([C@@H](C)CO)C(=O)c2cccc(N(C)C)c2O[C@@H]1CN(C)C(=O)Nc1ccc2c(c1)OCO2	none
COc1ccc(-c2ccc3c(c2)[C@@H]2[C@@H](CCN2Cc2ccccc2F)[C@H](CO)N3)cc1	DENV2 CPE 23
COc1ccc(-c2oc(=O)c3cc(OC)c(OC)cc3c2/C=C/c2cccc([N+](=O)[O-])c2)cc1	DENV2 CPE 33.7 (no result: E-selectin induc)
C[C@@H]1CCCCO[C@H](CN(C)Cc2ccncc2)[C@@H](C)CN([C@@H](C)CO)C(=O)c2cc(NC(=O)Nc3ccc4c(c3)OCO4)ccc2O1	DENV2 CPE 27.8
O=C(NCc1ccccc1)/C(=C\c1cccc([N+](=O)[O-])c1)NC(=O)c1ccco1	DENV2 CPE 45.8
Cn1cccc1C(=O)Nc1ccc(N2CCOCC2)cc1	none
CCOC1=C2CN(S(=O)(=O)c3ccc(C)cc3)[C@H](c3ccccc3)C[C@H]2[C@H]2C(=O)N(c3ccccc3)C(=O)[C@H]2C1	DENV2 CPE 49.1 (no result: E-selectin induc)
O=C(c1ccccc1)N1CC(=O)N2[C@H](C1)[C@H](c1ccc(C#Cc3ccccc3)cc1)[C@@H]2CO	none
CCO[C@H]1OC(C(=O)O)=C[C@@H](c2ccc3c(c2)OCO3)[C@@H]1CCCO	DENV2 CPE 23.8
C[C@H]1CN([C@@H](C)CO)C(=O)Cc2cc(NC(=O)Cc3cn(C)c4ccccc34)ccc2O[C@@H]1CN(C)C(=O)Nc1ccc(C(F)(F)F)cc1	E-selectin induc 50, DENV2 CPE inconclusive
COc1ccc(C#Cc2ccc3c(c2)[C@]2(C(=O)N3)[C@H](C(=O)N3CCCCCCC3)[C@H]3C(=O)O[C@H](c4ccccc4)[C@H](c4ccccc4)N3[C@@H]2c2ccccc2OCCO)cc1	none (no result: E-selectin induc, XiGFP reactiv)
Cc1ccc(-n2nc3c(=O)n(CC(=O)NCc4cccs4)nc(C)c3c2C)cc1	DENV2 CPE 54
COc1ccc([N+](=O)[O-])cc1NC(=O)C1CCCNC1=O (stereo not drawn)	none
CCc1nc(SCc2ccc(Br)cc2)n[nH]1	none
COCC#Cc1ccc2c(c1)O[C@@H](CN(C)Cc1ccncc1)[C@H](C)CN([C@H](C)CO)S2(=O)=O	DENV2 CPE 20
C[C@H]1CCCCO[C@H](CN(C)Cc2ccncc2)[C@@H](C)CN([C@@H](C)CO)C(=O)c2cc(NS(=O)(=O)c3ccc(F)cc3)ccc2O1	none
CC(C)CCN1C(=O)CSCC1(C)C(=O)Nc1ccc2c(c1)OCCO2 (stereo not drawn)	none
Cc1ccc(S(=O)(=O)N2C[C@@H]3[C@H]4CC[C@H](C4)[C@@H]3[C@@H](C)[C@@H]2c2ccn([Si](C(C)C)(C(C)C)C(C)C)c2)cc1	DENV2 CPE 24.9
NC(=O)CSc1nnc(-c2ccc([N+](=O)[O-])cc2)o1	none (no result: E-selectin induc, DENV2 CPE)
O=C1CCN(CCc2ccccc2)CCN1[C@H](COc1ccccc1)c1ccccc1	DENV2 CPE 98.9
C=CCCC(=O)N1C[C@H]2CCN(C)[C@H]2C[C@H]1c1ccccc1	none
CN1c2ccc(-c3ccccc3F)cc2[C@@H]2[C@@H](CCN2S(=O)(=O)c2ccc(F)cc2)[C@H]1CO	none
O=C(NCCCNC(=O)c1cnccn1)c1ccc(Cl)cc1	none
CN(C)C(=O)c1ccc(-c2ccc([C@@H]3[C@@H](CO)N4CCCCN(CC5CC5)C[C@@H]34)cc2)cc1	S100A4 inh HTS 108.9
N#Cc1cccc(NC(=O)Cc2ccsc2)c1	none (no result: E-selectin induc)
COC(=O)[C@@H]1C[C@@H]2CC[C@@H](O)C[C@@H]2N1Cc1ccc(Cl)cc1	none
O=C(c1cccc(F)c1)N1C[C@@H]2[C@H](c3ccccc31)[C@@H](CO)N2C(=O)C1CCCC1	none
Cc1ccc(S(=O)(=O)N[C@@H]2C=C[C@@H](CC(=O)N3CCc4ccccc4C3)O[C@@H]2CO)cc1	DENV2 CPE 28.2
CCOC(=O)C1=C(C)NC(=S)NC1/C=C/c1ccccc1 (stereo not drawn)	XiGFP reactiv 36 (no result: E-selectin induc, DENV2 CPE, S100A4 inh HTS)
CCN1C(=O)[C@H]2[C@@H](c3ccc(OC)cc3)N3C(=O)CN(CCOC)C(=O)[C@@]3(Cc3ccccc3)[C@H]2C1=O	DENV2 CPE 65.7
Cc1cccc(-c2ccc([C@H]3[C@@H](CO)N4CCCCN(C(=O)c5ccncc5)C[C@H]34)cc2)c1	DENV2 CPE 20
Cc1nn(CC(=O)NCCc2cccs2)c(=O)c2nn(-c3ccccc3)c(C)c12	none (no result: E-selectin induc)
CCc1ccccc1OCC(=O)NNCC(=O)Nc1cccc(C#N)c1	DENV2 CPE 41.2 (no result: E-selectin induc)
O=C(NC(=S)Nc1ccccc1O)c1cncc(Br)c1	none
COc1cc2c(cc1OC)CN(C(=O)CNC(=O)c1ccc(OC(F)F)cc1)CC2	none
C[C@H](NC(=O)C[C@H]1C[C@@H]2c3cc(NC(=O)CN(C)C)ccc3O[C@@H]2[C@H](CO)O1)c1ccccc1	S100A4 inh HTS 107.6
CC(C)CNC(=O)c1ccc2c(c1)C(=O)N(C1CCCCC1)C2=O	DENV2 CPE inconclusive (no result: E-selectin induc)
COc1ccc(S(=O)(=O)Nc2cccc3c2O[C@@H](CN(C)S(C)(=O)=O)[C@@H](C)CN([C@@H](C)CO)C3=O)cc1	DENV2 CPE 120
O=C(COC(=O)c1ccc(Br)o1)Nc1ccc2[nH]c(=O)[nH]c2c1	E-selectin induc 27
COc1cccc(S(=O)(=O)Nc2ccc3c(c2)C(=O)N(C)C[C@@H](OC)[C@@H](C)CN(C(=O)Cc2cccnc2)[C@H](C)CO3)c1	DENV2 CPE 52
N#Cc1nc(-c2ccccc2F)oc1NCc1ccccc1	DENV2 CPE inconclusive
CCC(=O)N1CC[C@@H]2[C@@H](CO)Nc3ccc(-c4ccc(OC)cc4)cc3[C@@H]21	DENV2 CPE 131 (no result: S100A4 inh HTS)
